Reference: ChEMBL document CHEMBL1770092, “Novel N-chloroheterocyclic antimicrobials” (Bioorg Med Chem Lett, 2011)
In brackets after ≈: the same amount, converted by molar mass.

Legend:
[1] = tested on: Escherichia coli; assay: Antibacterial activity against Escherichia coli ATCC 25922 after 1 hr by modified CLSI M26-A method; format: functional; conditions: ATCC 25922, 1 h
Outline: (§1)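 Minimum bactericidal or fungicidal concentration (µg/mL) by modified CLSI M26-A: isotonic buffered saline at pH 4 replaces Mueller–Hinton broth because chlorine reacts with broth components, and exposure is shortened from 24 h at 35 °C to 1 h at room temperature.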

[2] = Stability of the compound assessed as half life in aqueous buffer at 40 degC
[3] = tested on: Staphylococcus aureus; assay: Antibacterial activity against Staphylococcus aureus ATCC 29213 after 1 hr by modified CLSI M26-A method; format: functional; conditions: ATCC 29213, 1 h; outline: as §1
[4] = tested on: Candida albicans; assay: Antifungal activity against Candida albicans ATCC 10231 after 1 hr by modified CLSI M26-A method; format: functional; conditions: ATCC 10231, 1 h; outline: as §1

Row | Structure (SMILES) | MBC [1] [µg/mL] | half-life [2] [days] | MBC [3] [µg/mL] | MFC [4] [µg/mL]
1 | CC(=O)[O-].CC1(C)CN(CC[N+](C)(C)C)C(=O)N1Cl | 512 | 126 | 128 | 
2 | CN1CC(C)(CO)N(Cl)C1=O (stereo not drawn) | 16 (≈ 89.6 µM) | > 58 | 16 (≈ 89.6 µM) | 8 (≈ 44.8 µM)
3 | CC1(C)C(=O)N(CCCCO)C(C)(C)N1Cl | 2 (≈ 8.04 µM) | > 92 | 2 (≈ 8.04 µM) | 256 (≈ 1030 µM)
4 | CC1(C)C(=O)N(CCCCC[N+](C)(C)C)C(=O)N1Cl.[Cl-] | 128 | 22 | 128 | > 1020
5 | CC1(C)C(=O)N(CCO)CC(=O)N1Cl |  | < 1 |  | 
6 | CC1(C)CC(O)CC(C)(C)N1Cl | 1 (≈ 5.22 µM) | 32 | 4 (≈ 20.9 µM) | 32 (≈ 167 µM)
7 | CC1(C)CN(CCS(=O)(=O)[O-])C(=O)N1Cl.[Na+] | 32 | > 92 | 64 | > 256
8 | CC1(C)C(=O)N(CCC[N+](C)(C)C)C(=O)N1Cl.[Cl-] | 128 | 4 | > 128 | > 1020
9 | CC1(C)CN(CCO)C(=O)C(C)(C)N1Cl | 1 (≈ 4.26 µM) |  | 2 (≈ 8.52 µM) | 8 (≈ 34.1 µM)
10 | CC1(C)CC(CCO)OC(=O)N1Cl (stereo not drawn) |  | > 14 |  | 
11 | CC1(C)C(=O)N(CCC[N+](C)(C)C)C(C)(C)N1Cl.[Cl-] | 4 | 111 | 2 | 32
12 | CN1C(=O)N(Cl)C(C)(C[N+](C)(C)C)C1=O.[Cl-] (stereo not drawn) | 16 | 5 | 64 | > 256
13 | CC1(C)C(=O)N(CCCS(=O)(=O)[O-])C(=O)N1Cl.[Na+] | 16 | > 14 | 32 | > 256
14 | CC1(C)C(=O)N(CCCCC[N+](C)(C)C)C(C)(C)N1Cl.[Cl-] | 2 | > 160 | 2 | 16
15 | CC1(C)CC([N+](C)(C)C)CC(C)(C)N1Cl.[Cl-] | 16 | 28 | 8 | 256
16 | CC1(C)CN(CCS(=O)(=O)CCCS(=O)(=O)[O-])C(=O)N1Cl.[Cs+] | 64 | > 112 | 32 | 
17 | CC1(C)C(=O)N(CC[n+]2ccccc2)C(=O)N1Cl.[Cl-] |  | 4 |  | 
18 | CC1(C)C(=O)N(CCS(=O)(=O)[O-])CC(=O)N1Cl.[Na+] | 128 | 90 | 128 | > 256
19 | CC1(C)C(=O)N(CCS(=O)(=O)[O-])C(=O)N1Cl.[Na+] | 128 | 65 | 128 | 128
20 | CC1(C)C(=O)N(CCCS(=O)(=O)[O-])C(C)(C)N1Cl.[Na+] | 4 | > 249 | 16 | 16
21 | CC1(C)C(=O)N(CCS(=O)(=O)CCCS(=O)(=O)[O-])C(=O)N1Cl.[Cs+] | 256 | > 7 | > 256 | > 256
22 | CC1(C)CC(=O)CC(C)(C)N1Cl | 1 (≈ 5.27 µM) | < 1 | 2 (≈ 10.5 µM) | 32 (≈ 169 µM)
23 | CC1(C)CS(=O)(=O)CC(C)(C)N1Cl | 2 (≈ 8.86 µM) | > 113 | 1 (≈ 4.43 µM) | 128 (≈ 567 µM)
24 | CC1(C)C(=O)N(CCCCS(=O)(=O)[O-])C(C)(C)N1Cl.[Na+] | 16 | > 84 | 8 | 32
25 | CC1(C)C(=O)N(CCS(=O)(=O)[O-])C(=O)C(C)(C)N1Cl.[Na+] | 128 | 90 | 128 | > 256
